# Experiments:
# [1] = target: T1, Alpha-1D adrenergic receptor (Homo sapiens, UniProt P25100); experiment: Displacement of [125]HEAT from human adrenergic alpha-1d receptor expressed in COS cells
# T1 sequence (P25100 whole entry): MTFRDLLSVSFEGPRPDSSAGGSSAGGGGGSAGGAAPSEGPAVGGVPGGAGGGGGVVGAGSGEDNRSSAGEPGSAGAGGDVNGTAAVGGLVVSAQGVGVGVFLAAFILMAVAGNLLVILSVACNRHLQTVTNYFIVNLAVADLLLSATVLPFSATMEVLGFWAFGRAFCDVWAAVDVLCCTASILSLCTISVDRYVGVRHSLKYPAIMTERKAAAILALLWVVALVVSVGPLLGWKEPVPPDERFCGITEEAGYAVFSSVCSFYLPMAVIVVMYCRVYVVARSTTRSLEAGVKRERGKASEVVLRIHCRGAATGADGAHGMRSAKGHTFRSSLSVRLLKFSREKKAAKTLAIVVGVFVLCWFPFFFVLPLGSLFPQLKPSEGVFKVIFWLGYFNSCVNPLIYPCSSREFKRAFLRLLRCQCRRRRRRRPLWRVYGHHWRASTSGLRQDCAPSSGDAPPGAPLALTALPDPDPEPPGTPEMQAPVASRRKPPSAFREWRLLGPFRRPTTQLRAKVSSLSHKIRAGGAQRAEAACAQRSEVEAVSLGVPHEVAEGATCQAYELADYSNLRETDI
# [2] = species on record: Homo sapiens; experiment: Selectivity ratio, Ki for human adrenergic alpha-1b receptor to Ki for human adrenergic alpha-1d receptor
# In short: (§1)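 Competition binding against 125I-HEAT on COS cell membranes expressing cloned human α1a-, α1b- or α1d-adrenergic receptor. Affinities are reported as Ki (nM). Selectivity is expressed as Ki(α1b)/Ki(α1a) and Ki(α1b)/Ki(α1d).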
# [3] = target: Adrenergic receptors; alpha-1 A & B (Homo sapiens) (UniProt P35348+P35368); experiment: Selectivity ratio, Ki for human adrenergic alpha-1b receptor to Ki for human adrenergic alpha-1a receptor; type: protein assay
# In short: as §1
# [4] = target: T2, Alpha-1A adrenergic receptor (Homo sapiens, UniProt P35348); experiment: Displacement of [125]HEAT from human adrenergic alpha-1a receptor expressed in COS cells
# T2 sequence (P35348 whole entry): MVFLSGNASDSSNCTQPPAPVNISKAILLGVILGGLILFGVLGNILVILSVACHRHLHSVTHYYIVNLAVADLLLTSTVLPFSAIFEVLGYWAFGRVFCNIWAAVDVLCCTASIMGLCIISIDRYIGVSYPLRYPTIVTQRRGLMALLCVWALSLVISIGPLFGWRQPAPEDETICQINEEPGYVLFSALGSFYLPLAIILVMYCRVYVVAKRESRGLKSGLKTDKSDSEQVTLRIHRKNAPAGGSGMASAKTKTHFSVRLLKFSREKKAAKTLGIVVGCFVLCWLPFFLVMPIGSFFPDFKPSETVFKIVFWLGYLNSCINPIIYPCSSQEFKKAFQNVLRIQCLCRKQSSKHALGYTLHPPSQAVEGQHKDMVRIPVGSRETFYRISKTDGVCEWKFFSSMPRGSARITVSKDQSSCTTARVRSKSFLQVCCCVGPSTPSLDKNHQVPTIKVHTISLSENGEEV
# [5] = target: T3, Alpha-1B adrenergic receptor (Homo sapiens, UniProt P35368); experiment: Displacement of [125]HEAT from human adrenergic alpha-1b receptor expressed in COS cells
# T3 sequence (P35368 whole entry): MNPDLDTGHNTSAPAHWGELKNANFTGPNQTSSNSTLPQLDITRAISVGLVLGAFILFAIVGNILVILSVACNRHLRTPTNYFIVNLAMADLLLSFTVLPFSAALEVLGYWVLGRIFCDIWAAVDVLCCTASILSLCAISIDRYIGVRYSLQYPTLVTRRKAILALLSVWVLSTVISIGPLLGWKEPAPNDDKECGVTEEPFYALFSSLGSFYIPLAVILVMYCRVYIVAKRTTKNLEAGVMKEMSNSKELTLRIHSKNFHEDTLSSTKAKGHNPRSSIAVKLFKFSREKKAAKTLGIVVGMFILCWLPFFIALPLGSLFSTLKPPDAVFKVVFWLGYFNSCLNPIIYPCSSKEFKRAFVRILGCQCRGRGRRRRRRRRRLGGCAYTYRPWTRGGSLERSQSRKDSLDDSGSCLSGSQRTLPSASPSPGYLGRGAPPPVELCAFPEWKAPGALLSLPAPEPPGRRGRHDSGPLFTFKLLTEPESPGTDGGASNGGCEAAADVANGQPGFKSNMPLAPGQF
Ki [1] [nM],Ratio Ki [2],Ratio Ki [3],Ki [4] [nM],Ki [5] [nM],Compound
1.5,30,56,0.8,–,CC(C)Oc1ccccc1N1CCN(C2CCC(N3C(=O)c4cccnc4C3=O)CC2)CC1 (stereo not drawn)
0.8,28,56,0.4,–,CC(C)Oc1ccccc1N1CCN(C2CCC(N3C(=O)c4ccncc4C3=O)CC2)CC1 (stereo not drawn)
0.3,3610,401,–,–,CC(C)Oc1ccccc1N1CCN(C2CCC(N3C(=O)c4cc(Cl)c(Cl)cc4C3=O)CC2)CC1 (stereo not drawn)
0.2,75,8,1.8,15,CC(C)Oc1ccccc1N1CCN(C2CCC(N3C(=O)c4ccc5ccccc5c4C3=O)CC2)CC1 (stereo not drawn)
–,136,109,–,–,CC(C)Oc1ccccc1N1CCN(C2CCC(N3C(=O)c4c(F)c(F)c(F)c(F)c4C3=O)CC2)CC1 (stereo not drawn)
0.09,–,–,0.2,18,CC(C)Oc1ccccc1N1CCN(C2CCC(N3C(=O)c4cccc(F)c4C3=O)CC2)CC1 (stereo in doubt; 6c) [listing 1 of 2 here]
–,200,90,–,–,CC(C)Oc1ccccc1N1CCN(C2CCC(N3C(=O)c4cccc(F)c4C3=O)CC2)CC1 (stereo in doubt; 6c) [listing 2 of 2 here]
14.9,–,–,1,127,CC(C)Oc1ccccc1N1CCN(C2CCC(N3C(=O)c4cccc(F)c4C3=O)CC2)CC1 (stereo in doubt; 6d) [listing 1 of 2 here]
–,9,127,–,–,CC(C)Oc1ccccc1N1CCN(C2CCC(N3C(=O)c4cccc(F)c4C3=O)CC2)CC1 (stereo in doubt; 6d) [listing 2 of 2 here]
16.4,–,–,15,269,CC(C)Oc1ccccc1N1CCN(C2CCC(N3C(=O)c4ccc5ccc(F)cc5c4C3=O)CC2)CC1 (stereo in doubt; 6f) [listing 1 of 2 here]
–,16,18,–,–,CC(C)Oc1ccccc1N1CCN(C2CCC(N3C(=O)c4ccc5ccc(F)cc5c4C3=O)CC2)CC1 (stereo in doubt; 6f) [listing 2 of 2 here]
0.5,–,–,3.9,46.5,CC(C)Oc1ccccc1N1CCN(C2CCC(N3C(=O)c4ccc5ccc(F)cc5c4C3=O)CC2)CC1 (stereo in doubt; 6g) [listing 1 of 2 here]
–,93,12,–,–,CC(C)Oc1ccccc1N1CCN(C2CCC(N3C(=O)c4ccc5ccc(F)cc5c4C3=O)CC2)CC1 (stereo in doubt; 6g) [listing 2 of 2 here]

# Reference: ChEMBL document CHEMBL1146388, “1-Arylpiperazinyl-4-cyclohexylamine derived isoindole-1,3-diones as potent and selective alpha-1a/1d adrenergic receptor ligands” (Bioorg Med Chem Lett, 2007)
